One may read the inhibition as the relative decrease from the control value, in per cent.

We go through 14 compounds from PubChem BioAssay.

Assay [1] is described as follows: inhibitors of TNFa-induced NFkB p65 translocation, primary screen, imaging, HUVEC, MLSMR starter and 10KST1 sets (AID 438;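 active means inhibition above 20% together with a positive visual image hit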;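 further: compound added about 3h40 before a 20 min TNFalpha stimulation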;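 on inhibition: signal is the nuclear over cytoplasmic p65 intensity ratio per well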). To be noted: HUVEC TNFa-induced p65 nuclear translocation; cell count: measured here: nuclei count (cytotoxicity indicator), at 2.08 µM; inhibition: at 2 µM, stronger effect = higher value, 0% TNFa-plus-vehicle, 100% no-TNFa wells.
A short description of assay [2]: inhibitors of mutant huntingtin aggregation, primary screen, imaging, exon1htt(103Q)mCFP cells, high-content imaging (AID 483;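 active means visual image review flags a hit and inhibition of aggregation exceeds 20%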;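 further: compound exposure lasted 3 days before fixation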;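 on nuclei count: percent of the per-plate median nuclei count of sample wells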). To be noted: exon1htt(103Q)mCFP cell line, aggregate imaging, at 2 µM; inhibition of aggregation: stronger effect = higher value; nuclei count: measured here: cell count, toxicity.
Assay [3] in a line: inhibitors of E-selectin induction by TNFa, primary screen, imaging, HUVEC, immunofluorescence, MLSMR starter and 10KST1 sets (AID 487;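 active means visually confirmed hit in the image check and inhibition above 20%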;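 on inhibition: signal is fraction of cell area covered by stained E-selectin grains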;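 on nuclei count: 100% = median nuclei count of all wells on the same plate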). Conditions: HUVEC TNFalpha-induced E-selectin immunofluorescence imaging, at 2 µM; inhibition: stronger effect = higher value; nuclei count: measured here: cell number, toxicity.
Assay [4] has as its target Voltage-gated potassium channel subunit beta-2 (Rattus norvegicus) (UniProt P62483). Briefly: KvBeta enzyme negative modulators, primary screen, biochemical, NADPH fluorescence (AID 622;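 active means fluorescence slope higher than the sample average by over 3 SD, cut at about -0.22 in these data, passing the limit was not always enough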;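 further: slope of raw intensity against log time taken from 70 to 1610 s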). To be noted: recombinant KvBeta, 4-cyanobenzaldehyde reduction, at 10 µM, stronger effect = higher value.
For assay [5] the target is unchanged. Briefly: KvBeta positive modulators, primary screen, biochemical, NADPH fluorescence (AID 623).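 Further: fluorescence intensity change per second fitted from 20 to 320 s.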 Conditions: Recombinant KvBeta, NADPH fluorescence decrease slope, 10 min; at 10 µM; stronger effect = lower value.
In assay [6] the target is Muscarinic acetylcholine receptor M4 (Homo sapiens) (UniProt P08173). Briefly: compounds altering M4/GIRK thallium flux, either direction, primary screen, M4 allosteric agonist project, cell-based, HEK293 M4/GIRK, BTC-AM (AID 625;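 active means fluorescence slope after compound addition differing from the mean of all tested samples at 99.7% confidence, mostly higher but some lower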;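 further: thallium influx through GIRK channels coupled to M4 in HEK293 cells with BTC-AM dye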). Conditions: at 10 µM, actives lie on both sides. The essentials: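 assay system = HEK293 cells with M4 receptor and GIRK channels | medium = pH 7.3 thallium assay buffer | doses = 10 µM final, single point | timing = cells overnight at 37 °C, BTC-AM loading 1 h, reads 2 min total | signal = BTC-AM fluorescence, 1 Hz kinetic reads | read-out = post-addition slope, 15–24 s, of baseline-normalized fluorescence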
Muscarinic acetylcholine receptor M4 (Homo sapiens), sequence (P08173 whole entry, looked up): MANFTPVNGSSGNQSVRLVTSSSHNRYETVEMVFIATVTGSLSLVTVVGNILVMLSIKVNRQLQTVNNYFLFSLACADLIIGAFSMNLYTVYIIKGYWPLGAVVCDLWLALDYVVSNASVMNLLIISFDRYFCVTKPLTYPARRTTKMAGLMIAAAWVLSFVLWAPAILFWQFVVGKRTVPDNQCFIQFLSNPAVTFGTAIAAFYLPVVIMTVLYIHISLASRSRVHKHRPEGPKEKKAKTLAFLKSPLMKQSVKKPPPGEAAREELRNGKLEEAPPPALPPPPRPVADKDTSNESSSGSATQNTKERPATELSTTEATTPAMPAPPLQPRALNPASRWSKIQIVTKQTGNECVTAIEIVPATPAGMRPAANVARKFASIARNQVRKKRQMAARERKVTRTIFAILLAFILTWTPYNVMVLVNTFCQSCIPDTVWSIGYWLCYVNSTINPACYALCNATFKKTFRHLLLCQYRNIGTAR

Assay [7] can be described thus: inhibitors of Sendai virus-induced IRF3 signaling, primary screen, TLR/RLR signaling modifier project, cell-based, Sendai virus stimulus, luciferase, 10K MLSCN set (AID 602276;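 active means inhibition at or above 50% at 10 µM; inactive means inhibition below 50%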;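 further: firefly luciferase from ISG56 promoter only with Renilla not read in this screen; 0% = Sendai virus plus DMSO and 100% = medium plus DMSO without virus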). Conditions: HEK293 RL24 IRF3 luciferase reporter, at 10 µM, stronger effect = higher value. A general note: In a reporter assay the amount or activity of a reporter protein is the signal.
Assay [8] in a line: inhibitors of poly I:C-induced TLR3 signaling, primary screen, cell-based, poly I:C stimulus, luciferase, 10K MLSCN set (AID 602277;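 active means inhibition of the reporter signal at or above 50%; inactive means inhibition below 50%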). Conditions: HEK293-TLR3 RL24 IRF3 luciferase reporter, at 10 µM, stronger effect = higher value.

The source made the active and inactive calls.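 How the source made its calls, unless noted: active means NADPH fluorescence slope more negative than the mean of all samples by about 3 SD, 99.7% confidence; inactive means the rest.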

Voltage-gated potassium channel subunit beta-2 (Rattus norvegicus), sequence (P62483 whole entry, looked up): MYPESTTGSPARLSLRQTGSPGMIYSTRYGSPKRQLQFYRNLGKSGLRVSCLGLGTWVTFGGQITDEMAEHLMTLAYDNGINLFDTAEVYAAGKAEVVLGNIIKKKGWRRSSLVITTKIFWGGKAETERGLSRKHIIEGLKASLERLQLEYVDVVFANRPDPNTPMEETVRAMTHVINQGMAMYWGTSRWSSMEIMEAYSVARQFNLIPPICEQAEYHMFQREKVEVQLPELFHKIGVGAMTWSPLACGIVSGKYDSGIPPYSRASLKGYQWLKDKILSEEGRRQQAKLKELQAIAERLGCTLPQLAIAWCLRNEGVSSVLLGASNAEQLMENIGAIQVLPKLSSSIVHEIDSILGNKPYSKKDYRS

For the compound `c1ccc(OCCOc2ncnc3sccc23)cc1`, the cell count in assay [1] was 395. Also, the inhibition was -22% (inactive) in assay [1], -62.1% (inactive) in assay [3], -2.1% (inactive) in assay [7] and -65.8% (inactive) in assay [8]. The inhibition of aggregation in assay [2] was -0.7% (inactive). Also, the nuclei count in assay [2] was found to be 106%; in assay [3] it was 125%. Also, the fluorescence slope in assay [4] is -0.583 (inactive); in assay [6] it was 0.00602 (inactive). Further, the NADPH fluorescence slope in assay [5] is -5e-05 (inactive).

Take `COc1ccc(C)cc1-n1nnnc1SCC(=O)NC(=O)NCc1ccco1`: the cell count in assay [1] stood at 180. Further, the inhibition in assay [1] was -9.6% (inactive); in assay [3] it was 8.9% (inactive); in assay [7] it was 16.7% (inactive); in assay [8], 16% (inactive). Also, the inhibition of aggregation in assay [2] was 25% (inactive). The nuclei count amounted to 65.2% in assay [2] and 90.6% in assay [3]. Moreover, the fluorescence slope in assay [4] is -0.57 (inactive); in assay [6], 0.00596 (inactive). Besides, in assay [5], the NADPH fluorescence slope is -1.3e-05 (inactive).

Take `O=C(Cn1nnc2c(cnn2-c2ccc(F)cc2)c1=O)c1ccccc1F`: in assay [1], the cell count is 438. Further, the inhibition is 5.1% (inactive) in assay [1], -86.3% (inactive) in assay [3], 11.8% (inactive) in assay [7] and 10.7% (inactive) in assay [8]. For the same compound, in assay [2], the inhibition of aggregation is -13.6% (inactive). Moreover, the nuclei count in assay [2] turned out to be 104%; in assay [3], 118%. Further, the fluorescence slope in assay [4] is -0.553 (inactive); in assay [6] it was 0.00571 (inactive). In assay [5], the NADPH fluorescence slope was -4.4e-05 (inactive).

On to `Nc1nnc(SCCOc2ccccc2)s1`, for which the cell count in assay [1] amounted to 417. Also, the inhibition in assay [1] was -0.9% (inactive); in assay [3], -70% (inactive); in assay [7], -8.16% (inactive); in assay [8], -14% (inactive). Besides, the inhibition of aggregation in assay [2] was 2.2% (inactive). Besides, the nuclei count in assay [2] was determined as 108%; in assay [3], 98.8%. In addition, the fluorescence slope was -0.535 (inactive) in assay [4] and 0.00525 (inactive) in assay [6]. Besides, the NADPH fluorescence slope in assay [5] was -1.2e-05 (inactive).

In the case of `Cn1c(=O)c2c(nc(SCC(=O)NCc3ccc4c(c3)OCO4)n2Cc2ccccc2)n(C)c1=O`, the cell count in assay [1] was determined as 641. In addition, the inhibition was -14.8% (inactive) in assay [1], -33% (inactive) in assay [3], 12.6% (inactive) in assay [7] and 11.8% (inactive) in assay [8]. Also, the inhibition of aggregation in assay [2] is 10.5% (inactive). For the same compound, the nuclei count in assay [2] worked out at 104%; in assay [3], 115%. The fluorescence slope in assay [4] is -0.473 (inactive); in assay [6], 0.0042 (inactive). In assay [5], the NADPH fluorescence slope was -3.8e-05 (inactive).

Take `N#Cc1cc2sc3nnc(-c4ccncc4)n3c2cc1C#N`: in assay [1], the cell count worked out at 728. Besides, the inhibition is 10.9% (inactive) in assay [1], 22.9% (inactive) in assay [3], 5.55% (inactive) in assay [7] and -16.8% (inactive) in assay [8]. Further, the inhibition of aggregation in assay [2] was -17.6% (inactive). Also, the nuclei count was found to be 49.6% in assay [2] and 77.1% in assay [3]. The results for the fluorescence slope in assay [4] and in assay [6] were -0.529 (inactive) and 0.0043 (inactive), respectively. Further, the NADPH fluorescence slope in assay [5] is 1.4e-05 (inactive).

With `O=C(Cn1ccc2ccccc2c1=O)NCCC(=O)NC1CCN(Cc2ccccc2)CC1`, the cell count in assay [1] is 661. The inhibition was -8.5% (inactive) in assay [1], -130% (inactive) in assay [3], -8.1% (inactive) in assay [7] and 0.132% (inactive) in assay [8]. Moreover, in assay [2], the inhibition of aggregation is 2.9% (inactive). The nuclei count in assay [2] came out at 83.9%; in assay [3], 129%. Moreover, the values for the fluorescence slope in assay [4] and in assay [6] were -0.486 (inactive) and 0.00456 (inactive), respectively. In assay [5], the NADPH fluorescence slope is -0.000203 (inactive).

As for `CC(=O)N1CCc2cc(S(=O)(=O)NC(C(=O)NCc3ccccc3)C(C)C)ccc21` (centres undefined), the cell count in assay [1] was 579. For the same compound, the inhibition was -3.8% (inactive) in assay [1], 22.1% (inactive) in assay [3], 10.6% (inactive) in assay [7] and 15.4% (inactive) in assay [8]. Moreover, the inhibition of aggregation in assay [2] was 23.8% (inactive). Also, the nuclei count turned out to be 110% in assay [2] and 94.8% in assay [3]. Further, the fluorescence slope in assay [4] is -0.587 (inactive); in assay [6], 0.00584 (inactive). Besides, the NADPH fluorescence slope in assay [5] is -1.2e-05 (inactive).

In the case of `Cc1ccc(NC(=O)CSc2nnc(CSc3nc(C)cc(C)n3)n2Cc2ccco2)c(C)c1`, the cell count in assay [1] was found to be 655. Moreover, the inhibition in assay [1] was 1.6% (inactive); in assay [3], -23.6% (inactive); in assay [7] it was -22% (inactive); in assay [8] it was -4.45% (inactive). Moreover, the inhibition of aggregation in assay [2] was 1.3% (inactive). Moreover, the nuclei count was 79.3% in assay [2] and 108% in assay [3]. For the same compound, the fluorescence slope is -0.454 (inactive) in assay [4] and 0.0102 (inactive) in assay [6]. The NADPH fluorescence slope in assay [5] was 5.9e-05 (inactive).

Consider `Cc1ccc(C(=O)CCC2CCCC2=O)cc1` (centres undefined), for which, in assay [1], the cell count is 718. Besides, the inhibition in assay [1] is -21.6% (inactive); in assay [3], 22.6% (inactive); in assay [7], -20.4% (inactive); in assay [8], -124% (inactive). The inhibition of aggregation in assay [2] is -2.7% (inactive). Further, the nuclei count in assay [2] came out at 86.9%; in assay [3], 97.8%. Moreover, the fluorescence slope in assay [4] was -0.263 (inactive); in assay [6], 0.00558 (inactive). Besides, the NADPH fluorescence slope in assay [5] is -3.8e-05 (inactive).

`Cn1c(=O)c(NC(=O)c2ccccc2)c2n(c1=S)CCCCC2`: the cell count in assay [1] is 359. Further, the inhibition in assay [1] was -5.7% (inactive); in assay [3], -17% (inactive); in assay [7] it was 16.3% (inactive); in assay [8] it was 20% (inactive). Further, in assay [2], the inhibition of aggregation was 13.7% (inactive). For the same compound, the figures for the nuclei count in assay [2] and in assay [3] were 95.3% and 107%, respectively. The fluorescence slope in assay [4] is -0.57 (inactive); in assay [6], 0.00647 (inactive). Also, the NADPH fluorescence slope in assay [5] was -1.1e-05 (inactive).

For `Cc1cc(C)cc(N2CCCn3c2nc2c3c(=O)n(CCN3CCOCC3)c(=O)n2C)c1`, the cell count in assay [1] was found to be 390. The inhibition is 3.3% (inactive) in assay [1], 27.6% (inactive) in assay [3], 18.5% (inactive) in assay [7] and 34.4% (inactive) in assay [8]. In addition, in assay [2], the inhibition of aggregation is 0.7% (inactive). Also, the nuclei count in assay [2] is 108%; in assay [3], 103%. Further, the fluorescence slope in assay [4] is -0.388 (inactive); in assay [6], 0.00574 (inactive). In assay [5], the NADPH fluorescence slope is 6.6e-05 (inactive).

As to `CCOC(=O)C(NC(=O)C1CCCN1C(=O)OCc1ccccc1)C(=O)OCC` (centres undefined), the cell count in assay [1] worked out at 586. The inhibition in assay [1] is 7.2% (inactive); in assay [3] it was -11% (inactive); in assay [7], 20.4% (inactive); in assay [8], 32% (inactive). For the same compound, the inhibition of aggregation in assay [2] is -1.6% (inactive). The nuclei count in assay [2] came out at 105%; in assay [3], 97.9%. Also, the fluorescence slope is -0.567 (inactive) in assay [4] and 0.00516 (inactive) in assay [6]. In addition, the NADPH fluorescence slope in assay [5] was -1.7e-05 (inactive).

With `CCOc1cc(C(=O)N2CCN(c3ccccc3)CC2)cc(OCC)c1OCC`, the cell count in assay [1] turned out to be 284. In addition, the inhibition was 14.5% (inactive) in assay [1], 11.1% (inactive) in assay [3], 12.4% (inactive) in assay [7] and 15.3% (inactive) in assay [8]. In addition, the inhibition of aggregation in assay [2] is 39.7% (active). Moreover, the nuclei count in assay [2] amounted to 88.2%; in assay [3] it was 90.3%. Moreover, the fluorescence slope was -0.559 (inactive) in assay [4] and 0.00369 (inactive) in assay [6]. Besides, in assay [5], the NADPH fluorescence slope is -2.8e-05 (inactive).
